# Reference: ChEMBL document CHEMBL1146203, “Acridone-based inhibitors of inosine 5'-monophosphate dehydrogenase: discovery and SAR leading to the identification of N-(2-(6-(4-ethylpiperazin-1-yl)pyridin-3-yl)propan-2-yl)-2- fluoro-9-oxo-9,10-dihydroacridine-3-carboxamide (BMS-566419)” (J Med Chem, 2007)
# How the values were obtained:
# [1] = target: Inosine-5'-monophosphate dehydrogenase 2 (Homo sapiens, UniProt P12268); assay: Inhibition of human IMPDH2
# PBMC = assay: Inhibition of T cell proliferation in PBMC cells; type: functional, cell-based; settings: Homo sapiens
# How it was run: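 Human PBMCs isolated from heparinized whole blood by density gradient and plated at 5 × 10^4 cells/well in RPMI 1640 with 10% FBS. Stimulated with anti-CD3 OKT3 (200 ng/mL) plus soluble anti-CD28 (1 µg/mL). Compounds tested in triplicate from 3.3 µM in 3-fold dilutions with 0.5% DMSO for 72 h.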
# CCRF-CEM = assay: Inhibition of CEM cell proliferation; type: functional, cell-based; settings: Homo sapiens
# How it was run: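 Human CEM T-lymphoblasts grown in RPMI 1640 with 10% heat-inactivated FBS and penicillin/streptomycin. Seeded at 3000 cells/well with 0.5% DMSO; compounds tested in triplicate from 10 µM top concentration in 3-fold dilutions.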
IC50 [1] [nM],IC50 (CCRF-CEM) [nM],Compound,IC50 (PBMC) [nM]
53,2200,CC(C)(NC(=O)c1ccc2c(=O)c3ccccc3[nH]c2c1)c1ccccn1,–
95,–,C[C@@H](NC(=O)c1ccc2c(=O)c3ccccc3[nH]c2c1)c1ccccc1,–
23,750,Cc1ccc(C(C)(C)NC(=O)c2cc3[nH]c4ccccc4c(=O)c3cc2F)cn1,270
11,870,Cc1cc(C(C)(C)NC(=O)c2cc3[nH]c4ccccc4c(=O)c3cc2F)cnc1N1CCOCC1,270
29,1000,CC(C)(NC(=O)c1cc2[nH]c3ccccc3c(=O)c2cc1F)c1ccccn1,–
10,660,CN(C)S(=O)(=O)c1ccc(C(C)(C)NC(=O)c2cc3[nH]c4ccccc4c(=O)c3cc2F)cc1,200

# Continued, molecule first:
Compound,IC50 [1] [nM],IC50 (CCRF-CEM) [nM],IC50 (PBMC) [nM]
CC(C)(NC(=O)c1cc2[nH]c3ccccc3c(=O)c2cc1F)c1cccc(S(C)(=O)=O)c1,12,580,280
CC(C)(NC(=O)c1cc2[nH]c3ccccc3c(=O)c2cc1F)c1cccnc1,11,420,140
CN(C)S(=O)(=O)c1cccc(C(C)(C)NC(=O)c2cc3[nH]c4ccccc4c(=O)c3cc2F)c1,7.9,380,130
CC(C)(NC(=O)c1ccc2c(=O)c3ccccc3[nH]c2c1)c1ccccc1,19,–,730
C[C@H](NC(=O)c1ccc2c(=O)c3ccccc3[nH]c2c1)c1ccccc1,431,–,–
O=C(NCc1ccccc1)c1ccc2c(=O)c3ccccc3[nH]c2c1,2200,–,–
COc1c(C)c2c(c(O)c1C/C=C(\C)CCC(=O)O)C(=O)OC2 [MYCOPHENOLIC ACID],–,–,130
